SMILES strings stand for the structures. pIC50, pKi: −log10 of the molar value.

In assay [1] the target is T1, Sodium-dependent dopamine transporter (Homo sapiens, UniProt Q01959). Nature of the assay: Ratio between [3H]DA reuptake and DAT binding. It is filed as functional.
For assay [2], the target named is T1, Sodium-dependent dopamine transporter. Nature of the assay: Inhibition of [125I]RTI-55 binding at Dopamine transporter (DAT) expressed in HEK cells. It is filed as cell-based, HEK293. In outline:
(§1)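 Membranes from transfected HEK 293 cells (lysed in 2 mM HEPES/1 mM EDTA, pelleted at 30000g, resuspended in 0.32 M sucrose), ~15 μg protein per tube. GF/C filtration, counting. Duplicate competition curves; IC50 converted to Ki by Cheng–Prusoff.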

The target of assay [3] is T2, Sodium-dependent noradrenaline transporter (Homo sapiens, UniProt P23975). Nature of the assay: Inhibition of [125I]RTI-55 binding to norepinephrine transporter (NET) expressed in HEK cells. In kind it is cell-based, HEK293.
Assay [4] addresses Monoamine transporters; Norepinephrine & dopamine (Homo sapiens) (UniProt Q01959+P23975). Nature of the assay: selectivity ratio between noradrenaline and dopamine transporter binding. In kind it is protein assay.
For assay [5], the target named is T2, Sodium-dependent noradrenaline transporter. As to the kind of experiment: Inhibition of [3H]- NE uptake in HEK cells expressing norepinephrine transporter. It is filed as functional, cell-based, HEK293.
Assay [6] concerns the target T3, Sodium-dependent serotonin transporter (Homo sapiens, UniProt P31645). As to the kind of experiment: Inhibition of [125I]RTI-55 binding to serotonin transporter (SERT) expressed in HEK cells. In kind it is cell-based, HEK293. In a few lines: as §1
Target sequence in this assay (P31645 whole entry): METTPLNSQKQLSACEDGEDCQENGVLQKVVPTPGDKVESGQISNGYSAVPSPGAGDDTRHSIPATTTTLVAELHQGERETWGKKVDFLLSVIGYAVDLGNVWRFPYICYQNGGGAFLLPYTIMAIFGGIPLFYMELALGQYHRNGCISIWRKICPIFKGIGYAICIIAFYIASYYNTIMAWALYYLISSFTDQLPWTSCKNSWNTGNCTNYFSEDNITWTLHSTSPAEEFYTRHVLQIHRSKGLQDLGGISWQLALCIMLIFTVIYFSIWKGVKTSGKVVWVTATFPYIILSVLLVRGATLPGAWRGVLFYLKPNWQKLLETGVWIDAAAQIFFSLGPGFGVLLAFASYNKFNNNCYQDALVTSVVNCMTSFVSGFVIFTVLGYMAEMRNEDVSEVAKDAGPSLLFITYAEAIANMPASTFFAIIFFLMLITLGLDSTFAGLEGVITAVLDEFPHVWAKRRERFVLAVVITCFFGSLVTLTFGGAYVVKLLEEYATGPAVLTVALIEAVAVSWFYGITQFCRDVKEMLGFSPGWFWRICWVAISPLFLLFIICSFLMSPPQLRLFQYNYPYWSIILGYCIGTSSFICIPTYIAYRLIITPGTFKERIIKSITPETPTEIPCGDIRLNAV
The target of assay [7] is T3, Sodium-dependent serotonin transporter. As to the kind of experiment: Ratio between [3H]5-HT reuptake and SERT binding. In kind it is functional.
Target sequence in this assay (P31645 whole entry, looked up): as the sequence (P31645 whole entry) above
For assay [8], the target named is Monoamine transporters; serotonin & dopamine (Homo sapiens) (UniProt P31645+Q01959). Nature of the assay: Selectivity ratio between serotonin and dopamine transporters. In kind it is protein assay.
The target of assay [9] is T3, Sodium-dependent serotonin transporter. As to the kind of experiment: Inhibition of [3H]- 5-HT uptake in HEK cells expressing serotonin transporter. In kind it is functional, cell-based, HEK293. In outline: (§2)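 Confluent transfected HEK 293 cells washed in PBS, scraped and suspended. Suspension preincubated with drug 10 min at 25 °C in Krebs HEPES, then [3H]DA or [3H]5-HT (20 nM final) added for another 10 min. Ended by filtration onto GF/C filters presoaked in 0.05% poly(ethylenimine), counting. Six drug concentrations, triplicate; IC50 reported.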
Target sequence in this assay (P31645 whole entry): as above

The target in assay [10] is T1, Sodium-dependent dopamine transporter. Nature of the assay: Inhibition of [3H]DA uptake in HEK cells expressing dopamine transporter. It is filed as functional, cell-based, HEK293. In a few lines:
as §2

For assay [11], the target named is T2, Sodium-dependent noradrenaline transporter. As to the kind of experiment: Compound was tested for its affinity by the inhibition of [125I]RTI-55 binding at norepinephrine transporter (NET) transfected in HEK cells. It is filed as cell-based, HEK293. In a few lines:
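Membranes from HEK 293 cells transfected with NET (lysed in 2 mM HEPES/1 mM EDTA, pelleted at 30000g, resuspended in 0.32 M sucrose), ~15 μg protein, preincubated with drug 10 min. Then [125I]RTI-55 (40–80 pM final) added in Krebs HEPES, 90 min at room temperature in dark. Filtration, counting. Competition in duplicate; IC50 converted to Ki by Cheng–Prusoff. Final DMSO 0.01%.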

Sequence of Monoamine transporters; Norepinephrine & dopamine (Homo sapiens) (P23975 whole entry, looked up): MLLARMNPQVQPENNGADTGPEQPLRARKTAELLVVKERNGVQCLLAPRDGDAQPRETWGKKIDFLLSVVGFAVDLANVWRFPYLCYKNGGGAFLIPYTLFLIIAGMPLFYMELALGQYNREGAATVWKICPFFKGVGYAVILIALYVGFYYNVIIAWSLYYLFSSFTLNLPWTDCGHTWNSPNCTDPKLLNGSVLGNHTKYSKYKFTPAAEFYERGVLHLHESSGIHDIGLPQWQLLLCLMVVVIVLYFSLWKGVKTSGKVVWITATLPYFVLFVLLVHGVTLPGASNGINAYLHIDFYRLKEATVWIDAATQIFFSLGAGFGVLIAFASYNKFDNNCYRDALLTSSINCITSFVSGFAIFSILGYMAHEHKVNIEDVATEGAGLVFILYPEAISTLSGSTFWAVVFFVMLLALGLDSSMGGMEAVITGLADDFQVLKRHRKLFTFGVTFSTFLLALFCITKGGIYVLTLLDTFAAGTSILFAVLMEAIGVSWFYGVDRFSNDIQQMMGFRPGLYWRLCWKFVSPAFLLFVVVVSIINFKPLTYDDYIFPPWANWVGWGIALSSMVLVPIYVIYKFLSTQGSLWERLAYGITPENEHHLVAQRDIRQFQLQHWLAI
Sequence of Monoamine transporters; Norepinephrine & dopamine (Homo sapiens) (Q01959 whole entry, looked up): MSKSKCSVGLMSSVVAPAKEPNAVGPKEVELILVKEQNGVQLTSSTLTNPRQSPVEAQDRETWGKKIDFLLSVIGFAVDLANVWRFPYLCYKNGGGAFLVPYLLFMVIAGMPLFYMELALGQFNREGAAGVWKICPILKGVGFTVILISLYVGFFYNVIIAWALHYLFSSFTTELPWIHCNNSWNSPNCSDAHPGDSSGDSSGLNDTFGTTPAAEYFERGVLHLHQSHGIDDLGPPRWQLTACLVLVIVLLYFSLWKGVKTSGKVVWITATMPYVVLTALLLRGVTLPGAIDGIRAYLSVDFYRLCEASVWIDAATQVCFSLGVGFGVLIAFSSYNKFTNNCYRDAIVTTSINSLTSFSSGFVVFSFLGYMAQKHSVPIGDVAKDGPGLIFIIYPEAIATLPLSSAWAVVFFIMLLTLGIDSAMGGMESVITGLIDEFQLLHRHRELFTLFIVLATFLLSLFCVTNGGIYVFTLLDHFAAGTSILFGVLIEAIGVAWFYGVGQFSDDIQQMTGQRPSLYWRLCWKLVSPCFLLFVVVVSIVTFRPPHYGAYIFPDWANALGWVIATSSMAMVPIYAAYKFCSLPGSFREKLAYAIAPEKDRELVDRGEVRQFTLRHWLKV
T2 sequence (P23975 whole entry): as the sequence (P23975 whole entry, looked up) above
T1 sequence (Q01959 whole entry): as the sequence (Q01959 whole entry, looked up) above
Sequence of Monoamine transporters; serotonin & dopamine (Homo sapiens) (P31645 whole entry, looked up): as the sequence (P31645 whole entry) above
Sequence of Monoamine transporters; serotonin & dopamine (Homo sapiens) (Q01959 whole entry, looked up): as the sequence (Q01959 whole entry, looked up) above

The pKi is the Ki on a negative log10 scale, so that one unit is a factor of ten. Low readings indicate a high Ki, high ones a low Ki. The pIC50 is −log10 of the IC50, conventionally taken in molar units. Low readings indicate a high IC50, high ones a low IC50. Turning to `O=C(Cc1ccccc1)NCCNCCOC(c1ccc(F)cc1)c1ccc(F)cc1`, the figures for the Ratio in assay [1] and in [7] were 1.5 and 2.3, respectively. The results for the pKi in assay [2], in [3] and in assay [6] were 7.27, 6.22 and 6.25, respectively. For the same compound, the Selectivity ratio in assay [4] was found to be 11.2; in assay [8] it was 10.3. Also, the pIC50 in assay [5] is 6.40; in [9], 5.89; in assay [10], 7.10.
Regarding `Fc1ccc(C(OCCNCCCNCCc2ccccc2)c2ccc(F)cc2)cc1`, the Ratio is 2.4 in [1] and 2 in [7]. In addition, the pKi in [2] was 7.55; in assay [3], 7.09; in assay [6], 6.90. Besides, the Selectivity ratio in assay [4] was determined as 2.9; in [8] it was 4.5. Moreover, the values for the pIC50 in [5], in [9] and in [10] were 6.94, 6.60 and 7.17, respectively.
For the compound `O=C1CN(CCc2ccccc2)CCN1CCOC(c1ccc(F)cc1)c1ccc(F)cc1`, the Ratio is greater than 1.7 in assay [1] and greater than 34.5 in assay [7]. In addition, the pKi is 5.84 in assay [2], 5.15 in [3] and 6.94 in assay [6]. For the same compound, the Selectivity ratio in assay [4] was determined as 4.9; in assay [8] it was 0.1. Further, the pIC50 in assay [5] was less than 5.00; in [9], 5.40; in assay [10] it was less than 5.00.
Regarding `O=C1CN(CCOC(c2ccccc2)c2ccccc2)CCN1CCCc1ccccc1`, the Ratio was greater than 1.2 in assay [1] and greater than 1.7 in [7]. Further, the pKi in [2] was 5.09; in [11] it was 5.23; in assay [6], 5.23. Further, the Selectivity ratio in assay [4] is 1; in assay [8] it was 0.7. The pIC50 in [5], in assay [9] and in assay [10] was less than 8.00 in each case.
On to `CN(CCCc1ccccc1)CCCN(C)CCOC(c1ccccc1)c1ccccc1`, for which the Ratio in assay [1] was 1.9; in [7] it was 3.9. The pKi in [2] was 6.91; in [3], 7.52; in [6], 6.36. Also, the Selectivity ratio in assay [4] is 0.2; in [8] it was 3.6. Moreover, the pIC50 is 6.84 in assay [5], 5.77 in assay [9] and 6.63 in assay [10].
`O=C(Cc1ccc(F)cc1)NCCNCCOC(c1ccc(F)cc1)c1ccc(F)cc1`: the Ratio in assay [1] was 0.9; in assay [7], 5.7. The pKi is 7.27 in assay [2], 6.07 in [3] and 6.45 in [6]. Further, the values for the Selectivity ratio in assay [4] and in assay [8] were 15.6 and 6.5, respectively. The pIC50 was 6.52 in [5], 5.70 in assay [9] and 7.33 in assay [10].
Consider `CN(CCCN(C)CCc1ccccc1)CCOC(c1ccccc1)c1ccccc1`, for which the Ratio in assay [1] and in assay [7] was 1.1 throughout. Moreover, the pKi in assay [2] was 6.49; in assay [3], 6.71; in assay [6], 5.82. For the same compound, the Selectivity ratio in assay [4] came to 0.6; in [8], 4.7. The figures for the negative logarithm of the IC50 (pIC50) in assay [5], in assay [9] and in assay [10] were 6.68, 5.77 and 6.46, respectively.
For the compound `O=C(/C=C/c1ccc(Br)cc1)NCCNCCOC(c1ccc(F)cc1)c1ccc(F)cc1`, the Ratio is 2.7 in [1] and 7.6 in assay [7]. The results for the pKi in [2], in assay [3] and in assay [6] were 6.29, 5.75 and 6.23, respectively. The Selectivity ratio came to 3.5 in assay [4] and 1.2 in assay [8]. Also, the results for the pIC50 in [5], in assay [9] and in assay [10] were less than 5.00, 5.35 and 5.86, respectively.
On to `O=C(Cc1ccccc1)NCCCNCCOC(c1ccc(F)cc1)c1ccc(F)cc1`, for which the Ratio in assay [1] was 1.2; in assay [7], 1.1. The pKi in assay [2] is 7.21; in assay [3] it was 6.32; in assay [6], 5.94. Besides, the figures for the Selectivity ratio in assay [4] and in [8] were 7.8 and 18.8, respectively. For the same compound, the pIC50 is 6.72 in assay [5], 5.91 in assay [9] and 7.14 in assay [10].
With `CN(CCOC(c1ccc(F)cc1)c1ccc(F)cc1)CCN(C)CCOC(c1ccc(F)cc1)c1ccc(F)cc1`, the Ratio in assay [1] is 32.4; in assay [7], greater than 13. Moreover, the pKi in assay [2] is 7.59; in assay [3], 6.58; in assay [6] it was 6.11. Moreover, the Selectivity ratio in assay [4] was 10.2; in assay [8] it was 30.1. Also, the results for the negative logarithm of the IC50 (pIC50) in assay [5], in assay [9] and in [10] were 5.59, less than 5.00 and 6.08, respectively.
In the case of `CN(CCOC(c1ccccc1)c1ccccc1)CCN(C)CCc1ccc(F)cc1`, the results for the Ratio in assay [1] and in [7] were 4 and 1.9, respectively. The pKi in assay [2] is 7.52; in assay [3], 6.43; in [6], 6.26. For the same compound, the Selectivity ratio in assay [4] was 12.3; in [8], 18.3. Moreover, the negative logarithm of the IC50 (pIC50) in [5] is 6.55; in assay [9], 5.98; in [10], 6.92.
With `O=C(CCc1ccccc1)NCCNCCOC(c1ccc(F)cc1)c1ccc(F)cc1`, the Ratio in [1] was 1.8; in assay [7] it was 2.2. Besides, the values for the pKi in assay [2], in assay [3] and in [6] were 7.29, 6.26 and 6.28, respectively. Also, the results for the Selectivity ratio in assay [4] and in assay [8] were 10.7 and 10.3, respectively. For the same compound, the pIC50 in [5] is 6.69; in assay [9], 5.94; in [10] it was 7.05.

These data come from ChEMBL document CHEMBL1132179, “Design, synthesis, and biological evaluation of novel non-piperazine analogues of 1-[2-(diphenylmethoxy)ethyl]- and 1-[2-[bis(4-fluorophenyl)methoxy]ethyl]-4-(3-phenylpropyl)piperazines as dopamine transporter inhibitors” (J Med Chem, 1999).
